Source: PubChem
SENP1 FRET inh = inhibitors of human SENP1 SUMO protease catalytic domain; inhibition, % at 10 µM; 360,000 tested, 0.21% active; AID 624204; Q9P0U3; recombinant SENP1 catalytic domain, CyPet-SUMO1-YPet FRET cleavage;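 active means inhibition at least 30% at 10 µM, raw YFP signal under a set limit, fluorescence ratio 0.5 to 1.5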;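 further: 0% = enzyme with DMSO and 100% = no enzyme wells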
Target sequence (Q9P0U3 419-644 limits assumed): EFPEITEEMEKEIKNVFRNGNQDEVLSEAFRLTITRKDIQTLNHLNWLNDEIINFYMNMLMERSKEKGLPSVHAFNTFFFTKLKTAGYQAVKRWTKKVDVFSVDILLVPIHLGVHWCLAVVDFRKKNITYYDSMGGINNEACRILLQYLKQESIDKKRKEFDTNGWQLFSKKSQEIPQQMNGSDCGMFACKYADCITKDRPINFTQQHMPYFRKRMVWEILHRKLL
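Test system: hSENP1 catalytic domain, recombinant; Amount: 20 pM final SENP1 enzyme; Medium: Tris pH 8 buffer plus EDTA, NaCl, BME, BSA, NP40, catalase; Schedule: 50 min enzyme reaction, room temperature, light-protected; Technique: FRET fluorescence in CFP and YFP emission channels; Controls: no-enzyme wells low, DMSO-plus-enzyme wells high control.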
UCH37 DUB inh = human UCH37 deubiquitinating enzyme inhibition. inhibition, % (no concentration beside the values). Q9Y5K5. purified proteasome/UCH37, Ub-AMC cleavage fluorescence. 330,000 tested, 0.33% active. AID 588478;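 active means mean inhibition over replicate wells above about 20%, limit read from the data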;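 further: 0% = compound-free wells with enzyme and 100% = wells lacking proteasome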
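system = Proteasome-associated human UCH37 deubiquitinase | amount = 0.15 nM proteasome as dispensed | medium = pH 7.4 Tris-HCl (50 mM) with ovalbumin, ATP-MgCl2, DTT | incubation = 30 min preincubation with enzyme, 25 min cleavage at room temperature | detection = AMC fluorescence 355/460 nm | read-out basis = percent inhibition | controls = no-proteasome and no-compound wells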
NadD inh = NadD (S. aureus) enzyme inhibition. purified NadD enzyme, colorimetric absorbance read-out. 360,000 tested, 0.78% active. inhibition, % at 20 µM. AID 602399; in the data active means inhibition above about 26%
ATG4B inh = inhibitors of human ATG4B cysteine protease; Q9Y4P1; ATG4B cleavage of LC3-PLA2, NBD-HPC fluorescence, 1 h; inhibition, % at 8.33 µM; 340,000 tested, 0.51% active; AID 504462; in the data active means inhibition above about 40%
Target sequence (Q9Y4P1 whole entry, looked up): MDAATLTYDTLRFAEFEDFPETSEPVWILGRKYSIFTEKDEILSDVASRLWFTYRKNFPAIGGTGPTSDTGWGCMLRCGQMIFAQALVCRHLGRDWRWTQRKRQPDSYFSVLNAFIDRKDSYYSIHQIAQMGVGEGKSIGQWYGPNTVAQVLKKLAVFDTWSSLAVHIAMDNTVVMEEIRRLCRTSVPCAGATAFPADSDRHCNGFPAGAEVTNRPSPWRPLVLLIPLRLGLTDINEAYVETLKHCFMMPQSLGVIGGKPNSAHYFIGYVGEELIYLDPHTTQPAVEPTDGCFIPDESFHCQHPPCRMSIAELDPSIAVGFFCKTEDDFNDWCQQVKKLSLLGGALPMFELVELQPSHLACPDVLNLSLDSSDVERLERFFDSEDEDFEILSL
NR3A LBD binder = NR3A (human) ligand-binding domain modulation. NR3A LBD differential scanning fluorimetry, Tm shift; 0% = protein alone, 100% = glycine-bound protein. Tm shift relative to glycine control, % at 25 µM. 340,000 tested, 2.5% active. AID 1259313;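 active means melting temperature shift of at least 10% of the positive control shift, at one fixed dose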
* = called active by the depositor; · = no result shown. This is a sample that favours compounds with a hit; in the whole collection about 3.6% have one here.

SMILES	SENP1 FRET inh	UCH37 DUB inh	NadD inh	ATG4B inh	NR3A LBD binder
O=C(Nc1ccc(-c2nc3ccccc3[nH]2)cc1)c1ccco1	0	-6	-8	-11	35*
CCOC(=O)c1nc(Nc2ccc(C(=O)O)cc2)c2ccccc2n1	2	11	-2	7	14*
Cc1ccc2nc(C)c(C(=O)NN=Cc3cccs3)n2c1	·	10	·	·	·
CN(C)c1ccc(/C=C(\NC(=O)c2ccccc2)C(=O)NN=Cc2ccc(C(=O)O)cc2)cc1	·	20	·	·	·
COc1cc(C=NNC(=O)CCc2n[nH]c(=O)[nH]c2=O)ccc1O	·	4	·	·	·
COc1cc(/C=C2\COC/C(=C\c3ccc(O)c(OC)c3)C2=O)ccc1O	-4	8	1	2	26*
CCNC(=S)Nc1cc2oc3ccccc3c2cc1OC	-1	-15	-5	-14	7
Oc1ccc(Nc2nc(-c3ccccc3O)nc3ccccc23)cc1	0	5	4	-7	36*
Cc1ccc2oc(-c3ccc(NC(=O)c4ccncc4)cc3O)nc2c1	-6	·	5	-3	33*
O=C(Nc1ccc(Cl)cc1)Nc1ccccc1Sc1ncc([N+](=O)[O-])s1	-8	·	30	1	13*
Cc1ccc(S(=O)(=O)N=C(c2ccccc2)N2CCOCC2)c(C)c1	·	0	·	·	·
COC(=O)c1cccc(NC(=O)NC(=O)c2ccc(Cl)cc2)c1	-2	-2	10	3	-2
Cc1cccc(C2=NN(c3ccccc3)[C@@H](C(=O)N3CCOC3=O)[C@@H]2c2ccccc2)c1	-49	-81	9	0	-2
COc1ccc(-c2cc(-c3ccc(C)cc3)n[nH]2)c(O)c1	1	3	-6	8	31*
CCOc1cc(S(=O)(=O)NCCN2CCOCC2)c(C)cc1C	-1	7	-1	9	11*
C[C@@H]1CN([C@H](C)CO)C(=O)c2cc(NC(=O)Nc3ccc(C(F)(F)F)cc3)ccc2O[C@H]1CN(C)Cc1ccc(Cl)c(Cl)c1	0	4	33*	·	32*
CC1=CCC(C(=O)O)(C(=O)NN=Cc2cccnc2)C(c2ccccc2)C1 (stereo not drawn)	·	1	·	·	·
COc1c(Br)cc([N+](=O)[O-])c(OC)c1C(=O)NC(=O)Nc1cc(Cl)cc(Cl)c1	-5	4	8	-13	13*
Cc1ccc(-c2cn(-c3ccccc3F)c(=S)[nH]2)cc1	-1	-1	-2	-4	-2
COc1cccc(Nc2nc(-c3ccccc3)nc3ccccc23)c1	1	-159	-3	5	37*
C=CCN(CC=C)CCOc1cccc2ccccc12	3	1	-5	3	12*
Cc1cc(C)c2c(c1)NC(c1cc3c(cc1Br)OCO3)C1CC=CC21 (stereo not drawn)	20	2	37*	21	-2
COc1ccc(C=CC(=O)c2cc(O)ccc2O)cc1	5	4	-1	-6	32*
O=C1C(C=Nc2ccccc2O)=C(O)c2ccccc21	3	6	0	-4	-2
COc1ccc(Nc2nc3ccccc3nc2NS(=O)(=O)c2ccc(NC(C)=O)cc2)cc1	-66	3	5	0	12*
SMILES	SENP1 FRET inh	UCH37 DUB inh	NadD inh	ATG4B inh	NR3A LBD binder
CCN(CC)c1ccc(C=NOCC(=O)N2CCCc3ccccc32)cc1	·	-1	·	·	·
COC(=O)Cn1cc(C=NNC(=O)c2ccc(C#N)cc2F)c2ccccc21	·	12	·	·	·
CCOC(=O)C1CCN(C(=O)c2ccc3c(=O)n4c(nc3c2)CCCCC4)CC1	-1	1	9	-7	-2
COC(=O)c1ccc(NC(=O)CSc2nc3[nH]ncc3c(=O)[nH]2)cc1	2	5	0	5	14*
Cc1cccc2cc(C=NNC(=O)c3ccncc3)c(Cl)nc12	·	-15	·	·	·
N#Cc1c(NCCN)nc(NCc2ccccc2)c2c1CCN(Cc1ccccc1)C2	-16	·	30*	8	-1
CCOC(=O)NC(=O)C(C#N)=NNc1ccc(Cl)cc1	·	8	·	·	·
Oc1ccc(Cl)cc1-c1cc(-c2ccco2)[nH]n1	-14	0	-4	11	11*
C(=NN(Cc1ccccc1)c1ccccc1)c1cccnc1	·	3	·	·	·
Cc1ccccc1Cn1cc(C=Nn2cnnc2)c2ccccc21	·	3	·	·	·
O=C(CSc1nnc(Nc2ccccc2)s1)Nc1ccc(S(=O)(=O)N2CCOCC2)cc1	3	-2	1	-26	18*
O=C(NN=Cc1cccc(O)c1)c1cc2c(ccc3ccccc32)o1	·	-9	·	·	·
COc1ccc2oc(C(=O)Nc3nc(C)cs3)c(C)c2c1	-28	-118	5	-2	20*
Oc1ccc(/C=N/Nc2cccc3cccnc23)c(O)c1	-38	·	7	-6	32*
CCc1ccc(S(=O)(=O)N=C2C=C(Sc3ncn[nH]3)C(=O)c3ccccc32)cc1	·	80*	·	·	·
CCOc1ccc(N=C2NC(=O)S/C2=C\c2ccc(Cl)cc2)cc1	8	3	1	6	-2
O=c1cc2c(=O)oc3cc(O)c(O)oc3c2c(O)c1O	30*	16	17	3	-2
CC1(C)CC(C(CC(=O)O)c2ccccc2)CCO1 (stereo not drawn)	3	2	9	-17	-1
O=C(Nc1ccc(S(=O)(=O)N2CCOCC2)cc1)c1ccc(S(=O)(=O)N2CCOCC2)cc1	1	-7	-5	-3	-5
Cc1noc(C)c1S(=O)(=O)N1CCC(C(=O)Nc2ccc(OC(F)(F)F)cc2)CC1	0	2	-6	-8	-7
O=C(CSc1n[nH]c(-c2ccco2)n1)Nc1ccc(Br)cc1	0	·	-3	0	14*
Cc1ccc(C(C)C)c(OCC(=O)NN=CC2CCCCC2)c1	·	4	·	·	·
COc1cc(OC)cc(C(=O)Nc2ccc(C(=O)Nc3ccccc3OC)cc2)c1	0	-3	-10	-2	35*
COc1ccc(C=NNC(=O)c2ccc(Cl)c(S(N)(=O)=O)c2)cc1OCC(N)=O	·	-6	·	·	·
Cc1nc(SCc2cccc(F)c2)[nH]c(=O)c1C#N	-2	1	1	8	13*
Cc1c(Cl)cccc1NC(=O)Nc1ccc(C(N)=O)cc1	3	1	-3	8	11*
